High-throughput results as filed in PubChem.
MC4R antagonist: MC4R antagonists of cAMP signaling, primary screen, cell-based, TR-FRET, antagonist arm of biased-ligand search. actives 0.48% (n = 360,000). MC4R-expressing cells, MTII-stimulated cAMP, LANCE TR-FRET. inhibition, % at 6.5 µM. Melanocortin receptor 4 (Homo sapiens), P32245;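 active means inhibition above its plate's cutoff, the mean of tested wells on that plate plus 3 SD, cut at about 29% in these data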
Target sequence (P32245 whole entry, looked up): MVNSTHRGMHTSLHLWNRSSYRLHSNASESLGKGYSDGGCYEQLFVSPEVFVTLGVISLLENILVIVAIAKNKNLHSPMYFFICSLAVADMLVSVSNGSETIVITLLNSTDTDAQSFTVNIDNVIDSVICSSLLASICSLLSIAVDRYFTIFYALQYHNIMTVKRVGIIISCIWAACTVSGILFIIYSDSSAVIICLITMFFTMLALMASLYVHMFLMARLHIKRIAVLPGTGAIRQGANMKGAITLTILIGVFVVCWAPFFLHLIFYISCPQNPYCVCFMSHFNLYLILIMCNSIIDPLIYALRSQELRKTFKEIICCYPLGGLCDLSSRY
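Material – human MC4R-expressing U2OS cells · Repeats – no replicates · Detection – TR-FRET with Eu-cAMP and labeled anti-cAMP, 671 nm · Times – compound 30 min, challenge 1 h, detection 1 h · Compound – single nominal compound dose of 6.5 µM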
UPR CHOP act: activators of apoptotic CHOP UPR arm, primary screen, cell-based, CHO-CHOP luciferase reporter, luminescence, uHTS; UPR activation; percent of tunicamycin response over DMSO baseline; activation, % at 10 µM; actives 0.34% (n = 330,000); AID 449763, 2010;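 active means at 10 µM dose, activation of 40% or more, normalized to positive control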
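Test system: CHO CHOP reporter cells. Input: 500 CHO-CHOP cells per well. Medium: F12 with 10% FBS. Technique: luciferase luminescence. Measure: percent activation relative to tunicamycin control. Dosing: 10 µM compound, 0.5% DMSO. Timing: 16-18 h cell attachment, then 6 h compound exposure, 37 °C.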
Bfl-1 A1 inh: caspase 3/7 activation in MEF A1-2A-BIM cells, primary screen, A1 inhibitor project, cell-based, luminescence, HTS. Caspase-Glo 3/7 luminescence, 3 h; percent of clofoctol response, vehicle zero. caspase activation, % (concentration not given with the values). actives 0.066% (n = 330,000);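 active means over half of replicate activation scores above 10%, or exactly half above 10 with the replicate mean above 10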
XBP1 UPR activ: activators of adaptive XBP1 UPR arm, primary screen, cell-based, CHO-XBP1 luciferase reporter, luminescence, uHTS; activation, % at 20 µM; AID 463104, 2010; actives 0.33% (n = 330,000); IRE1-XBP1 UPR activation; percent of tunicamycin response, DMSO as zero;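 active means versus positive control, 20 µM dose yields 30% or more activation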
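assay system = CHO-XBP1 luciferase reporter cells | amount = 1000 cells/well | buffer or medium = F12 plus 10% FBS | compound dosing = single point, 20 µM final compound, 1% DMSO | incubation = 16-18 h cell attachment at 37 °C, then 6 h compound exposure | detection = Steady-Glo luminescence read | controls = tunicamycin 10 µg/mL and vehicle-only wells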
MC4R barr agon: MC4R agonists recruiting beta-arrestin, primary screen, cell-based, luminescence, agonist arm of biased-ligand search; AID 540308, 2011; activation, % at 8.9 µM; U2OS MC4R beta-arrestin complementation; percent of melanotan II response, DMSO zero; actives 0.98% (n = 360,000);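 active means activation above a per-plate cutoff, the mean activation of sample wells on that plate plus 3 SD, cut at about 8% in these data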
U2OS cAMP counter: nonselective cAMP signaling inhibitors, parental cells, counter-screen for MC4R biased antagonist project, cell-based, TR-FRET, U2OS, forskolin, triplicate. LANCE TR-FRET. inhibition, % at 6.5 µM. AID 602193, 2012. actives 26% (n = 1,600). shares compounds with MC4R antagonist;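 active means mean inhibition over triplicates above the low-control well mean plus 3 SD, set per campaign, cut at about 13% in these data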;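 further: signal is single emission at 671 nm which falls as cellular cAMP rises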
MC4R cAMP antag: MC4R cAMP antagonists, retest, confirmation, cell-based, TR-FRET; shares compounds with MC4R antagonist; MC4R-expressing cells, MTII-stimulated cAMP; inhibition, % at 6.5 µM; actives 27% (n = 1,600); in the data active means inhibition above about 29%
Numbers stand for hits; - = inactive; . = no result given. This is a sample that favours compounds with a hit; in the whole collection about 2% have one here.

SMILES	MC4R antagonist	UPR CHOP act	Bfl-1 A1 inh	XBP1 UPR activ	MC4R barr agon	U2OS cAMP counter	MC4R cAMP antag
CCOc1cc(N2CCOCC2)c(OCC)cc1NC(=O)COC(=O)COc1ccc(C#N)cc1	30.9	-	-	-	-	-	-
COc1ccc(-n2c(CN3CCOCC3)nc3ccc([N+](=O)[O-])cc3c2=O)c(OC)c1	-	-	-	-	-	.	.
CC1(C)C(=O)Nc2ccccc2N1C(=O)COC(=O)c1cc(S(C)(=O)=O)ccc1Cl	-	-	.	-	-	.	.
CCC(=O)Nc1cccc(-c2nc3ccccc3o2)c1	-	-	-	-	-	.	.
CC(=O)c1sc(-c2ccccc2)cc1NS(=O)(=O)c1ccc(C)cc1	35	-	-	-	-	32	57
CN(C)CC/C=C1/c2ccc(F)cc2Sc2ccc(Cl)cc21	-	-	-	-	-	.	.
COc1ccccc1-c1cc(-c2ccccc2)nc(SCC(=O)O)c1C#N	-	-	-	-	-	.	.
COc1ccc(CCCc2nnc(SCC(=O)N/N=C\c3ccc(O)c(OC)c3)o2)cc1C	-	-	-	-	-	.	.
N#CC1c2ccccc2-c2ccccc2N1C(=O)c1ccccc1 (centres undefined)	-	.	.	.	-	.	.
COc1ccc(-c2ccc(CCC(=O)O)n2CC(=O)Nc2ccccc2C)cc1	31	-	-	-	-	-	-
CCOc1ccccc1OCC(=O)Oc1ccc(C)c(C)c1	29	-	-	-	-	-	-
O=S(=O)(/C(=C\c1ccc(C(F)(F)F)cc1)c1nc2ccccc2[nH]1)c1ccccc1	33	.	.	.	-	-	35
O=C(CO/N=C/c1ccc(OC(F)F)cc1)N1CCc2ccccc21	-	-	-	-	-	.	.
CCOc1cc(NC(=S)NCC2CCCO2)c(OCC)cc1NC(=O)c1ccccc1C (centres undefined)	29.8	-	-	-	-	-	-
Cn1cc(CN2C[C@H]3CC[C@H]2C3)c(-c2ccccc2F)n1	29	-	-	-	-	-	-
CC(C)(C)C(=O)COC(=O)c1ccc2c(c1)C(=O)N(Cc1ccco1)C2=O	37	-	-	-	-	-	-
COc1ccc(-c2cc(-c3nc4ccccn4c3NCc3ccccc3)ccc2OC)cc1	37	-	-	-	-	-	34
CC1=C(C(=O)N2CCOCC2)CC(CC(=O)NC(c2ccccc2)c2ccccc2)C(=O)N1Cc1ccc(F)cc1 (centres undefined)	-	.	.	.	-	.	.
OC(c1cc(F)cc(Cl)c1)c1ncc(-c2ccccc2C(F)(F)F)[nH]1 (centres undefined)	-	.	.	.	-	.	.
C[C@H]1CN([C@@H](C)CO)C(=O)CCCn2cc(nn2)CO[C@@H]1CN(C)C(=O)Nc1cccc(F)c1	-	.	.	.	-	.	.
Cc1c(C(=O)NCCSCc2ccccc2)cccc1[N+](=O)[O-]	35	-	-	-	-	-	-
Cc1ccc2[nH]c3c(=S)nc[nH]c3c2c1	48	.	-	.	-	-	-
CC(C)(C)c1ccc(OCCSc2nc3ccccc3n2CC(=O)O)cc1	34	-	-	-	-	-	-
CCCN1CCC(C(=O)NC(c2ccc(Cl)cc2)c2ccsc2)CC1 (centres undefined)	-	.	.	.	-	.	.
CCN(C(=O)CSc1n[nH]c(-c2cccs2)n1)C1CCS(=O)(=O)C1 (centres undefined)	30	-	-	-	-	-	-
O=C(CNC(=O)/C(=C\c1ccccc1)NC(=O)c1ccc(Br)cc1)OCc1ccccc1	-	-	-	-	-	.	.
